This note sets out measurements from ChEMBL document CHEMBL2401667, “Synthesis of N-substituted acyclic β-amino acids and their investigation as GABA uptake inhibitors” (Eur J Med Chem, 2013).

Assay [1] deals with Sodium- and chloride-dependent GABA transporter 1 (Homo sapiens, UniProt P30531). Nature of the assay: Inhibition of GABA uptake at GAT-1 (unknown origin).
The target in assay [2] is Sodium- and chloride-dependent GABA transporter 1 (Mus musculus, UniProt P31648). As to the kind of experiment: Inhibition of GABA uptake at murine GAT-1 expressed in HEK293 cells. Format: cell-based.
Assay [3] deals with T1, GABA transporter 2 (Mus musculus, UniProt P31651).
T1 sequence (P31651 whole entry): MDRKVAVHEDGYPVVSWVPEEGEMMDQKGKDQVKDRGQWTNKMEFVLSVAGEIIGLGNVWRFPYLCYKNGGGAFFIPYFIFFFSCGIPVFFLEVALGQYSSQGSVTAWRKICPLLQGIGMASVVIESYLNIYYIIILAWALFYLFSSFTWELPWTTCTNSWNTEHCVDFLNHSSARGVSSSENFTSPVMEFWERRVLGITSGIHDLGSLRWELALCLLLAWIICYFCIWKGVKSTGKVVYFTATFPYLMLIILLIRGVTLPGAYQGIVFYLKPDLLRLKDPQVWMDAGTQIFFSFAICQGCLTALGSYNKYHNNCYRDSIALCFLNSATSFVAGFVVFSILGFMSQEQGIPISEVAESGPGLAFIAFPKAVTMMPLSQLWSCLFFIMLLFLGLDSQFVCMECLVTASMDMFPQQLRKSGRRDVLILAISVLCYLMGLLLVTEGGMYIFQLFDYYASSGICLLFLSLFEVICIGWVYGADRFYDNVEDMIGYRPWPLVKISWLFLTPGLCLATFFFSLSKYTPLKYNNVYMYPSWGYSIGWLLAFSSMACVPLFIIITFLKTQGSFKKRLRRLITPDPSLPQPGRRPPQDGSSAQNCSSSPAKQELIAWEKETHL
As to the kind of experiment: Inhibition of GABA uptake at murine BGT-1 expressed in HEK293 cells. Format: cell-based.

Assay [4] in a line: Inhibition of GABA uptake at GAT-3 in porcine brain stem P2C fraction. The arrangement: species or system Sus scrofa. The essentials: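 Uptake assay on a P2C membrane preparation from porcine brainstem, which predominantly addresses the GAT3 subtype.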
The nature of assay [5]: Inhibition of GABA uptake at GAT-1 in porcine frontal cortex P2B fraction. Format: tissue-based, Sus scrofa. The essentials: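 Uptake assay on a P2B membrane preparation from porcine frontal cortex, which predominantly addresses the GAT1 subtype.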
In assay [6] the target is T2, GABA transporter 3 (Mus musculus) (UniProt P31649).
T2 sequence (whole entry): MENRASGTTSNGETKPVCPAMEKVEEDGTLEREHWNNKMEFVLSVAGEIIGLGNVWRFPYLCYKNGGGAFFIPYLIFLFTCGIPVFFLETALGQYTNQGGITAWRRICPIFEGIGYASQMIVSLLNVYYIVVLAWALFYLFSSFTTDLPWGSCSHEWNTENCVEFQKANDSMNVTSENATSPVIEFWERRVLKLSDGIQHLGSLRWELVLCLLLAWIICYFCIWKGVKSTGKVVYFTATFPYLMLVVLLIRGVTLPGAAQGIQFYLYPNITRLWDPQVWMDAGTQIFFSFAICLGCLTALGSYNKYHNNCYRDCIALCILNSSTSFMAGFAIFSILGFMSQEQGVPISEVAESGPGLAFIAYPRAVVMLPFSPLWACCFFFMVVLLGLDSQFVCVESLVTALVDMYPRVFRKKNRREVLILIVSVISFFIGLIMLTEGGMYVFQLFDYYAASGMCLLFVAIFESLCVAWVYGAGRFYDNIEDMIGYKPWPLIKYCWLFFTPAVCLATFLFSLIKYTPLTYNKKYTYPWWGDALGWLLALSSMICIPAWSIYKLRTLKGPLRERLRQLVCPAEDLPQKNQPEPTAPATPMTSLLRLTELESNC
As to the kind of experiment: Remaining GABA uptake at murine GAT-2 expressed in HEK293 cells at 100 uM relative to control.

Assay [7] deals with T3, GABA transporter 2 (Mus musculus) (UniProt P31651).
T3 sequence (whole entry): T1 sequence (P31651 whole entry)
Nature of the assay: Remaining GABA uptake at murine BGT-1 expressed in HEK293 cells at 100 uM relative to control.

The target in assay [8] is T4, GABA transporter 4 (Mus musculus, UniProt P31650).
T4 sequence (P31650 whole entry): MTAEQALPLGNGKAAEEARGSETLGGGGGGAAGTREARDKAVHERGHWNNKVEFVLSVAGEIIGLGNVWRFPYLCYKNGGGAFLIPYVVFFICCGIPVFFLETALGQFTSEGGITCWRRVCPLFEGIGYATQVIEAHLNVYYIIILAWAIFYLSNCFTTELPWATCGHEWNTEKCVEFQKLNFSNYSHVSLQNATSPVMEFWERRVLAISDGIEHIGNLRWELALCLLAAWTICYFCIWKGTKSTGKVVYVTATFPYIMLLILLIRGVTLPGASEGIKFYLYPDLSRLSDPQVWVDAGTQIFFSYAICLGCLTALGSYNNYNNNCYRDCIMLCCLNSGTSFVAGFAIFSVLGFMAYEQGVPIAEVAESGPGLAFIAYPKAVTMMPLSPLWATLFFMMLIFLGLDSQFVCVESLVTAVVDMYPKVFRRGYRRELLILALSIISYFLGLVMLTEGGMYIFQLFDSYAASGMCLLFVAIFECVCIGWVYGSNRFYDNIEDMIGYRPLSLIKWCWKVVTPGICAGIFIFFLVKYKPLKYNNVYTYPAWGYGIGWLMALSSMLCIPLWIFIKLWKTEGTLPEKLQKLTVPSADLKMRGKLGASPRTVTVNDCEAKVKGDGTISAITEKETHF
Nature of the assay: Inhibition of GABA uptake at murine GAT-3 expressed in HEK293 cells. Format: cell-based.

In assay [9] the target is Sodium- and chloride-dependent GABA transporter 1 (Mus musculus) (UniProt P31648). Nature of the assay: Remaining GABA uptake at murine GAT-1 expressed in HEK293 cells at 100 uM relative to control.
Assay [10] deals with T5, GABA transporter 3 (Mus musculus, UniProt P31649).
T5 sequence (P31649 whole entry): T2 sequence (whole entry)
Nature of the assay: Inhibition of GABA uptake at murine GAT-2 expressed in HEK293 cells. Format: cell-based.

The target of assay [11] is T3, GABA transporter 2 (Mus musculus). Nature of the assay: Remaining GABA uptake at murine BGT-1 expressed in HEK293 cells at 1 mM relative to control.

Chain of Sodium- and chloride-dependent GABA transporter 1 (Homo sapiens, UniProt P30531) (P30531 whole entry): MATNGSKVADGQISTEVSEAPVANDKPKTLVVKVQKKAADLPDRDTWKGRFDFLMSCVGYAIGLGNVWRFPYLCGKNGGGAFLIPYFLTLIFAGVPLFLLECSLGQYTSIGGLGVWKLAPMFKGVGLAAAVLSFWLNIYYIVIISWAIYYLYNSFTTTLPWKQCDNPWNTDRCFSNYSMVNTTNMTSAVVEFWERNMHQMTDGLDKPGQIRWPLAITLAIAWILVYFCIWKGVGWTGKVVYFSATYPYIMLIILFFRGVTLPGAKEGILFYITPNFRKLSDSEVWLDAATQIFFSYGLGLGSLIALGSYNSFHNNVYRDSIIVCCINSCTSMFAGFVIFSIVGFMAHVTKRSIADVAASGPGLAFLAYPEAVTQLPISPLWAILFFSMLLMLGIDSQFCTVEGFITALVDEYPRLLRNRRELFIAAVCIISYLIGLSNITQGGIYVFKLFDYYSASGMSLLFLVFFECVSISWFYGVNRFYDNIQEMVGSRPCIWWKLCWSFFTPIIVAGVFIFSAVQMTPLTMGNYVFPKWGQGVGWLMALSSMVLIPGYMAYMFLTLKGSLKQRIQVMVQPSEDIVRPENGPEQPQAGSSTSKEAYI

Regarding `O=C(O)[C@@H]1CCCN(CCOCCN2c3ccccc3CCc3ccccc32)C1`, the IC50 (as a rule, the concentration that gives 50% inhibition) in [1] is 39.8 µM.

For `O=C(O)[C@@H]1CCCN(CCOCCN2c3ccccc3Sc3ccccc32)C1`, in assay [1], the 50% inhibitory concentration (IC50) was 0.309 µM.

As for `O=C(O)[C@@H]1CCCN(CCOCCN2c3ccccc3C=Cc3ccccc32)C1`, it took 0.646 µM to reach half-maximal inhibition in [1] (IC50).

As for `COc1ccc(C(/C=C/CN2CCC[C@H](C(=O)O)C2)(c2ccc(OC)cc2)c2ccc(OC)cc2)cc1`, the concentration for half-maximal inhibition (IC50) was 39.8 µM in [2] and 38 µM in [3].

As for `Cl.O=C(O)CCNCCC=C(c1ccccc1)c1ccccc1`, the pIC50 (in general, the IC50 on a negative log10 scale, so that one unit is a factor of ten) in assay [4] was 3.36; in [5] it was 3.94.

Take `O=C(O)CCNCCOCCN1c2ccccc2CCc2ccccc21`: the IC50 in [2] was 20.4 µM. Besides, the remaining GABA uptake in assay [6] is 55%; in assay [7], 85%.

Regarding `O=C(O)CCNCCOCCN1c2ccccc2Sc2ccccc21`, the midpoint of inhibition in [2], the IC50, lay at 35.5 µM. For the same compound, the values for the remaining GABA uptake in assay [6] and in [7] were 50% and 88%, respectively.

For the compound `COc1ccc(C(OCCNCCC(=O)O)(c2ccc(OC)cc2)c2ccc(OC)cc2)cc1`, the IC50 in assay [8] is 42.7 µM. For the same compound, the remaining GABA uptake in assay [6] is 40%; in [9], 57%; in assay [7], 55%.

With `COc1ccc(C(OCCN2CCC[C@H](C(=O)O)C2)(c2ccc(OC)cc2)c2ccc(OC)cc2)cc1`, in [3], the IC50 is 30.9 µM.

Regarding `COc1ccc(C(/C=C/CNCCC(=O)O)(c2ccc(OC)cc2)c2ccc(OC)cc2)cc1`, the values for the remaining GABA uptake in assay [6], in assay [9] and in assay [7] were 94%, 77% and 47%, respectively.

Consider `O=C(O)CCNCCOCCN1c2ccccc2C=Cc2ccccc21`, for which the remaining GABA uptake in assay [6] worked out at 87%; in assay [9], 56%; in [7], 85%.

In the case of `CC(N)CC(=O)O` (racemic), the IC50 was 83.2 µM in assay [8], 50.1 µM in assay [2], 46.8 µM in [10] and 813 µM in [3].

The compound `CC(CC(=O)O)NCCC=C(c1ccccc1)c1ccccc1` (racemic) showed an IC50 in assay [2] of 4.57 µM. Also, the remaining GABA uptake in assay [6] is 82%; in assay [7] it was 86%.

For `CC(CC(=O)O)NCCOCCN1c2ccccc2CCc2ccccc21` (racemic), the remaining GABA uptake in assay [11] worked out at 69%. In addition, the values for the IC50 in [8], in assay [2] and in assay [10] were 339 µM, 13.2 µM and 214 µM, respectively.

Turning to `CC(CC(=O)O)NCCOCCN1c2ccccc2C=Cc2ccccc21` (racemic), half-maximal inhibition in [2] (IC50) was put at 17.4 µM. For the same compound, the remaining GABA uptake in assay [6] turned out to be 84%; in assay [7], 82%.

Take `CC(CC(=O)O)NCCOCCN1c2ccccc2Sc2ccccc21` (racemic): the IC50 in assay [2] was 8.71 µM; in assay [10], 40.7 µM. In assay [7], the remaining GABA uptake stood at 74%.

In the case of `COc1ccc(C(OCCNC(C)CC(=O)O)(c2ccc(OC)cc2)c2ccc(OC)cc2)cc1` (racemic), the IC50 in assay [8] was 33.9 µM. For the same compound, the remaining GABA uptake in [6] is 48%; in assay [9] it was 114%; in assay [7], 73%.

In the case of `COc1ccc(C(/C=C/CNC(C)CC(=O)O)(c2ccc(OC)cc2)c2ccc(OC)cc2)cc1` (racemic), the IC50 in assay [8] was 60.3 µM; in assay [10], 63.1 µM. Moreover, the values for the remaining GABA uptake in [9] and in assay [7] were 52% and 47%, respectively.

In the case of `NCCC(=O)O` [BETA-ALANINE], the IC50 in assay [8] is 34.7 µM; in assay [2], 2820 µM; in assay [10], 21.9 µM; in assay [3], 331 µM.
